Laboratory results as given in ChEMBL document CHEMBL4765357, “Development of small-molecule inhibitors of fatty acyl-AMP and fatty acyl-CoA ligases in Mycobacterium tuberculosis” (Eur J Med Chem, 2020).
In brackets after ≈: the same amount, converted by molar mass.

Assays:
[1] = Inhibition of Mycobacterium tuberculosis PKS13
[2] = tested on: Mycobacterium tuberculosis; assay: Antimycobacterial activity against Mycobacterium tuberculosis H37Rv ATCC 27294 assessed as inhibition of bacterial growth under 7H9 medium condition after 7 to 14 days in presence of palmitate by broth microdilution method; assay type: functional; conditions: time 7-14 day
Procedure, shortened: (§1)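 Mtb H37Rv ATCC 27294 by broth microdilution in GAST or 7H9 base with 5 g/L BSA fraction V, 0.8 g/L NaCl and 0.05% tyloxapol. Carbon source was 20 mM glycerol/10 mM glucose or 0.05 mM sodium palmitate. Compounds came from DMSO stocks with DMSO-only controls. Inoculum was 10⁴-10⁵ cells; growth was read at 7 and 14 days. MIC is the concentration giving >99% growth inhibition; runs were in triplicate.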

[3] = tested on: Mycobacterium tuberculosis; assay: Antimycobacterial activity against Mycobacterium tuberculosis H37Rv ATCC 27294 assessed as inhibition of bacterial growth under GAST medium condition after 7 to 14 days by broth microdilution method; assay type: functional; conditions: time 7-14 day; procedure, shortened: as §1
[4] = tested on: Mycobacterium tuberculosis; assay: Antimycobacterial activity against Mycobacterium tuberculosis H37Rv ATCC 27294 assessed as inhibition of bacterial growth under 7H9 medium condition after 7 to 14 days by broth microdilution method; assay type: functional; conditions: time 7-14 day; procedure, shortened: as §1
[5] = molecular target: T1, Long-chain-fatty-acid--AMP ligase FadD28 (Mycobacterium tuberculosis, UniProt P9WQ59); assay: Inhibition of Mycobacterium tuberculosis H37Rv FAAL28 Spectra expressed in Escherichia coli BL21(DE3) cells assessed as cleavage of MEsG by spectroscopic analysis; conditions: read-out: Ki(app)
T1 sequence (P9WQ59 whole entry): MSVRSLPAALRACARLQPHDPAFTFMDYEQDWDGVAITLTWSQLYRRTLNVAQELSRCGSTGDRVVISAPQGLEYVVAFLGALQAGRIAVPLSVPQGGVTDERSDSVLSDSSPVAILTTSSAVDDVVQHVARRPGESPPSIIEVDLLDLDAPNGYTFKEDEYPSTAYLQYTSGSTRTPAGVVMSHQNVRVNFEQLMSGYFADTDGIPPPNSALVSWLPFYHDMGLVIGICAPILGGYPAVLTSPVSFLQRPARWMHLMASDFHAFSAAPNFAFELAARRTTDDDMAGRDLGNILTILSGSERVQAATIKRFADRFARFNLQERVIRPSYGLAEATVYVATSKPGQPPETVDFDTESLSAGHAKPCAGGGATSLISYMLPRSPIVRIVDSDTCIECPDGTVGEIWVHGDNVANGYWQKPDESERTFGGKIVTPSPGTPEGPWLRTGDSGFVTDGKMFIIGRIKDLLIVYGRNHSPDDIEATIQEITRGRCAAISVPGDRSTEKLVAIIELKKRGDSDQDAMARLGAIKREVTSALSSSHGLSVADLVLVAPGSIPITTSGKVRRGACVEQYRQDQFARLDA
Procedure, shortened: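 Coupled continuous assay with pyrophosphatase (0.04 U) and nucleoside phosphorylase (0.1 U), using 0.45 μM FAAL28 and 33 μM tetradecanoic acid. Buffer was 50 mM Tris·HCl pH 8.0 with 2.5 mM ATP, 5 mM MgCl₂, 0.5 mM DTT, 150 mM hydroxylamine and 0.2 mM MesG. Apparent Ki came from a Morrison equation fit.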

[6] = tested on: Vero; assay: Cytotoxicity against African green monkey Vero cells assessed as reduction in cell viability after 72 hrs by MTT assay; assay type: cell-based; conditions: Chlorocebus sabaeus
Procedure, shortened: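 Vero cells were seeded at (2.5–5.0) × 10⁴ per well in MEM with 5% FBS and penicillin/streptomycin. Compounds were added from 20 mM DMSO stocks to a final 100 μM. Controls were 0.5% and 50% DMSO, all in triplicate. After 72 h at 37 °C in 5% CO₂, cells got 1 mg/mL MTT for 3 h. Formazan was dissolved in isopropanol and read at 570/650 nm, with viability expressed relative to DMSO control.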

[7] = molecular target: T2, Medium/long-chain-fatty-acid--CoA/3-oxocholest-4-en-26-oate--CoA ligase (Mycobacterium tuberculosis, UniProt P9WQ51); assay: Inhibition of Mycobacterium tuberculosis H37Rv FACL19 Spectra expressed in Escherichia coli BL21(DE3) cells assessed as cleavage of MEsG by spectroscopic analysis; conditions: read-out: Ki(app)
T2 sequence (P9WQ51 whole entry): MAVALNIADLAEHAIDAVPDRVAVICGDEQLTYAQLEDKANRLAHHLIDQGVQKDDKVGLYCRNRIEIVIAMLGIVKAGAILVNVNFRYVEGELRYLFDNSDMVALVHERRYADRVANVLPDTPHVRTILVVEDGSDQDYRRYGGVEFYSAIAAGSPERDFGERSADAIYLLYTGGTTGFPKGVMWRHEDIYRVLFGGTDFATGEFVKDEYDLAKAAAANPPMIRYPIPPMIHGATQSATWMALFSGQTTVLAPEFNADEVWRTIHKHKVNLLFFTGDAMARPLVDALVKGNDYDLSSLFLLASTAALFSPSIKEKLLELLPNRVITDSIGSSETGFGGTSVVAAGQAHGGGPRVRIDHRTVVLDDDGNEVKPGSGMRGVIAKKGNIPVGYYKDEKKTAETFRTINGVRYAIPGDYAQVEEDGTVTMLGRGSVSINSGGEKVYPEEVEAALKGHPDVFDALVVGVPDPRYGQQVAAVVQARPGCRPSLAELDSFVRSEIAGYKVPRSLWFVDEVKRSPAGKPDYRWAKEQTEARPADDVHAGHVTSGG
Procedure, shortened: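 FACL19 (0.167 μM) with 250 μM dodecanoic acid in a coupled MesG assay with pyrophosphatase and nucleoside phosphorylase. Buffer was 50 mM Tris·HCl pH 8.0 with 2.5 mM ATP, 5 mM MgCl₂, 0.5 mM DTT and 150 mM hydroxylamine. Apparent Ki came from a Morrison tight-binding fit.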

[8] = tested on: Mycolicibacterium smegmatis; assay: Antimycobacterial activity against Mycobacterium smegmatis; assay type: functional
[9] = molecular target: T2, Medium/long-chain-fatty-acid--CoA/3-oxocholest-4-en-26-oate--CoA ligase; assay: Inhibition of Mycobacterium tuberculosis H37Rv His-tagged FACL19 expressed in Escherichia coli; conditions: read-out: Ki(app)
[10] = tested on: Mycobacterium tuberculosis; assay: Antimycobacterial activity against Mycobacterium tuberculosis H37Rv after 16 hrs; assay type: functional
[11] = molecular target: T1, Long-chain-fatty-acid--AMP ligase FadD28; assay: Inhibition of Mycobacterium tuberculosis H37Rv His-tagged FAAL28 expressed in Escherichia coli; conditions: read-out: Ki(app)

SMILES | IC50 [1] [µM] | MIC [2] [µM] | MIC [3] [µM] | MIC [4] [µM] | Ki [5] [µM] | IC50 [6] [µM] | Ki [7] [µM] | MIC [8] [µM] | Ki [9] [µM] | MIC [10] [µM] | Ki [11] [µM]
Cc1cc2oc(=O)cc(-c3cccc(N)c3)c2c(C)c1-c1ccc(CN2CCOCC2)cc1 | 0.5 |  |  |  |  |  |  |  |  |  | 
CCCC(=O)NS(=O)(=O)OC[C@H]1O[C@@H](n2cnc3c(N)ncnc32)[C@H](O)[C@@H]1O |  | > 100 | > 100 | > 100 | > 100 | 81.4 | > 100 |  |  |  | 
CCCCCC(=O)NS(=O)(=O)OC[C@H]1O[C@@H](n2cnc3c(N)ncnc32)[C@H](O)[C@@H]1O |  | > 100 | 100 (≈ 44.4 µg/mL) | > 100 | > 100 | 48.6 | > 100 |  |  |  | 
Nc1ncnc2c1ncn2[C@@H]1O[C@H](COS(=O)(=O)NC(=O)CCCCCCCCCCO)[C@@H](O)[C@H]1O |  | 100 | 6.25 (≈ 3.32 µg/mL) | 100 (≈ 53.1 µg/mL) | 92.7 | 42.7 | > 100 |  |  |  | 
CCCCCCCCC[C@@H]1C[C@@H]1C(=O)NS(=O)(=O)OC[C@H]1O[C@@H](n2cnc3c(N)ncnc32)[C@H](O)[C@@H]1O |  | > 100 | 50 (≈ 27 µg/mL) | > 100 | 69.8 | 6.1 | > 100 |  |  |  | 
CCCCCCCCCC(=O)NS(=O)(=O)OC[C@H]1O[C@@H](n2cnc3c(N)ncnc32)[C@H](O)[C@@H]1O |  | > 100 | 1.56 (≈ 0.781 µg/mL) | 100 (≈ 50.1 µg/mL) | 88 | 10.1 | > 100 |  |  |  | 
CCCCCC/C=C/CCCC(=O)NS(=O)(=O)OC[C@H]1O[C@@H](n2cnc3c(N)ncnc32)[C@H](O)[C@@H]1O |  | > 100 | 100 (≈ 52.7 µg/mL) | > 100 | > 100 | 16.8 | > 100 |  |  |  | 
CCCCCCCC(=O)NS(=O)(=O)OC[C@H]1O[C@@H](n2cnc3c(N)ncnc32)[C@H](O)[C@@H]1O |  | > 100 | 12.5 (≈ 5.91 µg/mL) | 100 (≈ 47.3 µg/mL) | > 100 | 6 | > 100 |  |  |  | 
CCCCCCCCCCCCOP(=O)(O)OC[C@H]1O[C@@H](n2cnc3c(N)ncnc32)[C@H](O)[C@@H]1O |  |  |  |  |  |  |  | 20 (≈ 10.3 µg/mL) |  |  | 
C#CCCCCCCCCC(=O)NS(=O)(=O)OC[C@H]1O[C@@H](n2cnc3c(N)ncnc32)[C@H](O)[C@@H]1O |  | 50 | 1.56 (≈ 0.796 µg/mL) | 50 (≈ 25.5 µg/mL) | > 100 | 9.7 | > 100 |  |  |  | 
NCCCCCCCCCCCC(=O)NS(=O)(=O)OC[C@H]1O[C@@H](n2cnc3c(N)ncnc32)[C@H](O)[C@@H]1O |  | 12.5 | 3.13 (≈ 1.7 µg/mL) | 50 (≈ 27.2 µg/mL) | > 100 | 27.1 | 93.3 |  |  |  | 
C=CCCCCCCCCC(=O)NS(=O)(=O)OC[C@H]1O[C@@H](n2cnc3c(N)ncnc32)[C@H](O)[C@@H]1O |  | 25 | 0.39 (≈ 0.2 µg/mL) | 25 (≈ 12.8 µg/mL) | > 100 | 11.6 | > 100 |  |  |  | 
Nc1ncnc2c1ncn2[C@@H]1O[C@H](COS(=O)(=O)NC(=O)CCCCCCCCCCOc2ccccc2)[C@@H](O)[C@H]1O |  | 50 | 3.13 (≈ 1.9 µg/mL) | 50 (≈ 30.3 µg/mL) | 0.71 | 2 | > 100 |  |  |  | 
CCCCCCCCCOCC(=O)NS(=O)(=O)OC[C@H]1O[C@@H](n2cnc3c(N)ncnc32)[C@H](O)[C@@H]1O |  | 25 | 0.098 (≈ 0.052 µg/mL) | 25 (≈ 13.3 µg/mL) | > 100 | 8.7 | > 100 |  |  |  | 
CCCCCCCCCCCCCCCCCC(=O)NS(=O)(=O)OC[C@H]1O[C@@H](n2cnc3c(N)ncnc32)[C@H](O)[C@@H]1O |  | > 100 | 100 (≈ 61.3 µg/mL) | 100 (≈ 61.3 µg/mL) | 0.5 | 0.1 | 2.4 |  |  |  | 
CCCCCCCCCCCC(=O)NS(=O)(=O)OC[C@H]1O[C@@H](n2cnc3c(N)ncnc32)[C@H](O)[C@@H]1O |  | 50 | 0.19 (≈ 0.1 µg/mL) | 50 (≈ 26.4 µg/mL) | 6.4 | 28.7 | 67.4 |  | 4.9 | 100 (≈ 52.9 µg/mL) | 1.5
CCCCCCCCCCCCCC(=O)NS(=O)(=O)OC[C@H]1O[C@@H](n2cnc3c(N)ncnc32)[C@H](O)[C@@H]1O |  | 100 | 0.39 (≈ 0.217 µg/mL) | 50 (≈ 27.8 µg/mL) | 1.4 | 0.9 | 10 |  |  |  | 
CCCCCCCCC/C=C/C(=O)NS(=O)(=O)OC[C@H]1O[C@@H](n2cnc3c(N)ncnc32)[C@H](O)[C@@H]1O |  | > 100 | 100 (≈ 52.7 µg/mL) | > 100 | > 100 | 10.4 | > 100 |  |  |  | 
